Compound activity: PubChem BioAssay, several laboratories
GalR3 antagonist: GalR3 antagonists in HEK293 cells, primary screen, cell-based, fluorescence readout; Galanin receptor type 3 (Homo sapiens), O60755; HEK293 GalR3-CNG cAMP membrane potential fluorescence; galR3 body fused to GalR1 C-terminus; inhibition, % at 3 µM; actives 0.44% (n = 360,000); AID 651719, 2012;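 active = inhibition above the screen-wide average plus 3 SD, cut at about 13% in these data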;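 note: forskolin and galanin both at EC90 stimulate the cells; cAMP rise reported by CNG channel membrane potential dye signal; 0% = forskolin plus galanin with DMSO and 100% = forskolin alone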
Target sequence (O60755 1-299 limits assumed): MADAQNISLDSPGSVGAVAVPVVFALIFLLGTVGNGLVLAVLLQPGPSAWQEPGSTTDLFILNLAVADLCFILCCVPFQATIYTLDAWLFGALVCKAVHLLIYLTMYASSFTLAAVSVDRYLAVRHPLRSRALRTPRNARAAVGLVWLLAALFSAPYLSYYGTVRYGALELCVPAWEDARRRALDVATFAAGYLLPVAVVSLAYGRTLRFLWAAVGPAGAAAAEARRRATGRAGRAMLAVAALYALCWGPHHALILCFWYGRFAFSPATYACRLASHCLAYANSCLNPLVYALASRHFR
NadD inh: inhibitors of S. aureus NadD, primary screen, biochemical, colorimetric, uHTS; purified NadD enzyme, colorimetric absorbance read-out; Nicotinate-nucleotide adenylyltransferase NadD (Staphylococcus aureus N315); inhibition, % at 20 µM; actives 0.78% (n = 360,000); in the data active = inhibition above about 26%
MsrA inhibitor: bovine MsrA enzyme inhibitors, primary screen, biochemical, absorbance, HTS; Methionine sulfoxide reductase A (Bos taurus); purified bovine MsrA, absorbance read-out; inhibition, % at 15.5 µM; actives 0.75% (n = 360,000); in the data active = inhibition above about 4.5%;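 note: 0% = vehicle wells with enzyme and 100% = reference inhibitor wells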
NR2E3 ag-1: inhibitors of NR2E3-RetCOR corepressor binding, primary screen, NR2E3 agonist project, biochemical, TR-FRET, GST-NR2E3, biotin-RetCOR; 1536-well; actives 0.12% (n = 320,000); inhibition of corepressor binding, % at 4.78 µM; Photoreceptor-specific nuclear receptor (Homo sapiens), Q9Y5X4;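 active = percent inhibition above the cutoff of mean plus 3 SD of all tested compounds, set per screening campaign, cut at about 20% in these data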;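 note: 0% = DMSO wells and 100% = biotin wells as full block of FRET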
Target sequence (Q9Y5X4 whole entry, looked up): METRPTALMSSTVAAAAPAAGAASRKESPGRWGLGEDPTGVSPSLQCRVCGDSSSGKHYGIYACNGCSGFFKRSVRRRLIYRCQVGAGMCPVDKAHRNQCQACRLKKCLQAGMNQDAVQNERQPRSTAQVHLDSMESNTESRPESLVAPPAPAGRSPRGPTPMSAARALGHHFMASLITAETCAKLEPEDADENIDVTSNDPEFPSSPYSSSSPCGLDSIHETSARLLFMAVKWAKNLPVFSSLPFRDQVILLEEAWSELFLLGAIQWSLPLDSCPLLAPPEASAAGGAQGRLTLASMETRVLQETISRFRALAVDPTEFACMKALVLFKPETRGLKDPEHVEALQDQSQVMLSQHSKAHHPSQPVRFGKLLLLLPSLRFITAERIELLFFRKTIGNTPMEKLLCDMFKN
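Material: NR2E3–RetCOR corepressor complex | Quantity: 1.35 nM GST-tagged NR2E3 final | Schedule: 5 h at 4 °C | Replication: Singlicate compound wells | Reagent: RetCOR corepressor, biotinylated, 7 nM | Controls: Biotin wells as high control, 0.6% DMSO wells as low control | Signal: TR-FRET, Eu(K)-anti-GST donor, streptavidin-D2 acceptor, ex 340, em 617/671 nm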
bovine MsrA act: bovine MsrA enzyme activators, primary screen, biochemical, absorbance, HTS | purified bovine MsrA, absorbance read-out | Methionine sulfoxide reductase A (Bos taurus) | AID 602163, 2012 | activation, % at 10.6 µM | actives 0.3% (n = 360,000); in the data active = activation above about 7.5%;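 note: 0% = vehicle and 100% = reference activator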
NR2E3 ag-2: NR2E3 agonists in two-hybrid cells, primary screen, cell-based, luminescence, CHO-S, Gal4-NCOR/VP16-NR2E3; Photoreceptor-specific nuclear receptor (Homo sapiens), Q9Y5X4; luciferase; inhibition of corepressor binding, % at 3.98 µM; actives 0.35% (n = 360,000); AID 602229, 2012;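 active = inhibition above the mean of all tested compounds plus 3 SD, cut at about 70% in these data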;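 note: 0% = DMSO with NR2E3 transfected cells and 100% = cells lacking NR2E3 construct; higher means lower luciferase signal from less NR2E3 corepressor binding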
NR2E3 ag conf: NR2E3 agonist confirmation in cells, cell-based, luminescence, CHO-S two-hybrid; shares compounds with NR2E3 ag-2; CHO-S mammalian two-hybrid NR2E3-NCOR, luciferase luminescence; inhibition, % at 3.98 µM; actives 51% (n = 2,300); AID 624378, 2012;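 active = average inhibition above a cutoff equal to the mean inhibition of all tested compounds plus one SD, cut at about 70% in these data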;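 note: 0% = DMSO in NR2E3 cells and 100% = DMSO in cells lacking NR2E3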
VP16 counter: GAL4-VP16 reporter modulators, confirmation, counter-screen for NR2E3 agonist project, cell-based, luminescence, CHO-S, high throughput | shares compounds with NR2E3 ag-2 | CHO-S GAL4-VP16 luciferase reporter | inhibition, % at 3.98 µM | actives 29% (n = 2,300) | AID 624379, 2012;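 active = mean inhibition above a cutoff equal to the average over all tested compounds plus one standard deviation, cut at about 70% in these data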;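 note: luciferase from a UAS reporter driven by GAL4-VP16 transactivation; 0% = DMSO with VP16-transfected cells and 100% = DMSO with cells lacking VP16; higher means less reporter light so more repression of VP16 activity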
Numbers without * were called inactive; nt = not tested or not shown. In the library only some 2.5% were active in any assay of this set; here they are far more common.

SMILES | GalR3 antagonist | NadD inh | MsrA inhibitor | NR2E3 ag-1 | bovine MsrA act | NR2E3 ag-2 | NR2E3 ag conf | VP16 counter
Cc1nc2c(-c3ccccc3)cnn2c(N)c1-c1ccccc1 | -8 | -5 | 2 | nt | -1 | 74* | 55 | -6
C/C(=N\NC(=O)c1ccc(CN(C)S(=O)(=O)c2ccc(C)cc2)cc1)c1ccc(OC(F)F)cc1 | 3 | -3 | -1 | -1 | 1 | -12 | nt | nt
Cc1cc(C(=O)COC(=O)c2ccccc2O)c(C)n1CC1CCCO1 (stereo unspecified) | -8 | -5 | 0 | 0 | -2 | 95* | 89* | 80*
CCCCN(CC)CCNC(=O)c1ccc2c(Cl)c3c(nc2c1)CCC3 | -9 | -11 | 0 | 1 | -2 | -1 | nt | nt
CCc1cc2c(=O)c(-c3nc4ccccc4n3C)c(C(C)C)oc2c(CN2CCN(C)CC2)c1O | -6 | -1 | 2 | -1 | -3 | -15 | nt | nt
Cc1ccc(C(=O)N2CCC(C(=O)c3ccc(F)cc3)CC2)cc1 | -8 | -3 | 0 | nt | -3 | 5 | nt | nt
O=C(Cc1ccccc1)NCC(=O)N1CCN(c2ccc(F)cc2)CC1 | -4 | -4 | -1 | nt | -1 | -15 | nt | nt
c1ccc(-c2nc3ccccn3c2NC2CCCC2)nc1 | -6 | 0 | 1 | -2 | -3 | 60 | 9 | -19
CCOC(=O)c1c(C)nc2sc3c(=O)[nH]cnc3c2c1-c1ccc(OC)cc1 | -5 | 2 | 0 | 1 | -2 | 19 | nt | nt
COC(=O)COc1ccc(S(=O)(=O)NCCC2=CCCCC2)cc1Cl | -5 | -7 | 0 | -2 | -2 | 2 | nt | nt
CC(=O)c1c(OC(=O)c2ccc(C)cc2)c2ccccc2n1C | -2 | -11 | 0 | 1 | -7 | 3 | nt | nt
COCCn1c(C)cc(C(=O)COC(=O)c2cccnc2SC)c1C | -4 | 1 | 0 | nt | -3 | -87 | nt | nt
Cc1cc(=O)n2[nH]c(N)c(N=Nc3ccccc3)c2n1 | -9 | 4 | 1 | -9 | -1 | -20 | nt | nt
O=S(=O)(Nc1cc(Cl)ccc1-n1cncn1)c1cc(Br)ccc1Br | -5 | 5 | 0 | 0 | -3 | 92* | 99* | 85*
CCN1CCN(C(=O)c2cc(-c3cccnc3)nc3ccc(Br)cc23)CC1 | -6 | 3 | 2 | 6 | -1 | -9 | nt | nt
O=C(Nc1cccc(OC(F)(F)F)c1)C1Cc2c(-c3ccc4c(c3)OCO4)ccnc2O1 (stereo unspecified) | -8 | 2 | 1 | nt | -2 | 81* | 82* | 19
c1ccc(-n2cnnc2SCc2cn3ccsc3n2)cc1 | -3 | 6 | 0 | 3 | -4 | 6 | nt | nt
CC(=O)N1CCN(c2ccc(NC(=O)c3ccc4c(c3)OCO4)cc2)CC1 | -4 | 2 | 1 | 0 | -9 | 6 | nt | nt
CCc1cc2c(=O)c(-c3nc4ccccc4n3C)c(C)oc2cc1OC(C)=O | 1 | 1 | -1 | 0 | -3 | -5 | nt | nt
CCOC(=O)N1CCN(C(=O)CCCCCn2c(=S)[nH]c3cc4c(cc3c2=O)OCO4)CC1 | -2 | -3 | 0 | 4 | -5 | -28 | nt | nt
Cc1nc(NCc2ccco2)c2c(C)c(C)sc2n1 | -8 | 0 | -1 | 5 | -13 | 97* | 95* | 68
COc1ccccc1CN1C(=O)CCC1(C)C(=O)NC1CCCCCC1 (stereo unspecified) | -4 | 0 | 0 | -7 | -1 | -21 | nt | nt
CCOc1ccc(S(=O)(=O)N2CCN(S(=O)(=O)c3ccc(C(C)=O)cc3)CC2)cc1 | -7 | 1 | 1 | -2 | -3 | -26 | nt | nt
COc1ccccc1CNC(=O)C1CCCN(S(C)(=O)=O)C1 (stereo unspecified) | -4 | 12 | -1 | -2 | 0 | -2 | nt | nt
O=C(NNS(=O)(=O)c1ccc(F)cc1F)C1Cc2c(ccc3ccccc23)O1 (stereo unspecified) | -7 | -3 | -1 | 3 | 1 | 61 | 85* | 72*
SMILES | GalR3 antagonist | NadD inh | MsrA inhibitor | NR2E3 ag-1 | bovine MsrA act | NR2E3 ag-2 | NR2E3 ag conf | VP16 counter
N#C/C(=C\c1cccs1)C(=O)NCc1ccccc1 | 2 | -4 | 4 | 1 | -4 | -1 | nt | nt
Cc1cc(C)n(CC(=O)NNC(=O)COc2ccc(Cl)cc2Cl)n1 | -7 | 1 | 0 | 0 | 0 | 7 | nt | nt
CCC(c1nnnn1-c1ccc2c(c1)OCCO2)N1CCN(c2ccc(F)cc2)CC1 (stereo unspecified) | nt | -6 | nt | nt | -6 | 54 | 53 | 48
O=c1c(Sc2ccccc2)c(C(F)(F)F)[nH]n1-c1ccccc1 | -4 | -5 | 0 | 3 | -14 | 57 | 97* | 74*
COc1ccc(CC(=O)Nc2nnc(C(C)C)s2)cc1 | -2 | -9 | 1 | nt | 0 | -19 | nt | nt
COC(=O)c1cc(S(=O)(=O)N2CCC(c3cc(OC)ccc3OC)C2)c[nH]1 (stereo unspecified) | 1 | -6 | 0 | 2 | -4 | 81* | 69 | 62
O=C(Nc1nnc(SCc2ccc(F)cc2)s1)c1ccccn1 | -1 | 0 | 2 | nt | -1 | 65 | 49 | 5
COc1ccccc1NC(=S)N(Cc1ccc(Cl)cc1)CC1CCC(C(=O)O)CC1 (stereo unspecified) | -3 | 11 | -1 | -1 | -2 | -4 | nt | nt
COc1cnc(-c2ccccn2)nc1Oc1ccc(Cl)cc1 | -6 | 6 | -1 | -1 | -11 | 79* | 24 | -25
O=C(CN1C(=O)NC2(CCCCC2)C1=O)Nc1cc(C(F)(F)F)ccc1N1CCCC1 | -6 | -1 | 1 | nt | 0 | -25 | nt | nt
COc1ccc(CNC(=O)c2ccc3ccccc3n2)cc1OC | -12 | -5 | 0 | -1 | 0 | 85* | 60 | 44
COc1ccc2nc(-n3c(C)ccc3C)sc2c1 | -2 | 5 | 0 | 3 | -2 | -50 | nt | nt
Cc1cc2c(Nc3ccccc3)ncnc2s1 | 0 | -4 | 0 | 2 | -2 | -12 | nt | nt
CSCCC(NS(=O)(=O)/C=C/c1ccccc1)C(=O)O (stereo unspecified) | 2 | -2 | 0 | 3 | -2 | 4 | nt | nt
O=C(NCCc1ccccn1)c1cccc(S(=O)(=O)N2CCCCCC2)c1 | 0 | -2 | 1 | -1 | 1 | -14 | nt | nt
